We go through 12 compounds from ChEMBL document CHEMBL1143719, “Design, synthesis, and anticonvulsant activity of some sulfamides” (Bioorg Med Chem, 2007).

For data set [1], the system named is Mus musculus. The data set is described as follows: Anticonvulsant activity in Albino mouse at 100 mg/kg, ip after 0.5 hrs by MES assay. It counts as functional, organism-based. The arrangement: dose 100 mg/kg. Put shortly: (§1)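 Mice given compound ip at 30, 100 and 300 mg/kg in 30% polyethylene glycol 400 and 10% water, 0.01 mL/g body weight. Three animals per dose. Maximal electroshock (MES) or pentylenetetrazol (PTZ) seizure tests were run 0.5 and 4 h after dosing, and animals protected were counted.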

For data set [2], the system named is Mus musculus. The data set is described as follows: Anticonvulsant activity in Albino mouse at 300 mg/kg, ip after 4 hrs by PTZ assay. The arrangement: dose 300 mg/kg. The format is functional, organism-based. Put shortly: as §1
For data set [3], the system named is Mus musculus. Kind of data set: Neurotoxicity in Albino mouse at 30 mg/kg, ip after 4 hrs by RotoRod test. The format is toxicity, organism-based. More on the design: dose 30 mg/kg, route intraperitoneal. The note with it: in vivo. Put shortly:
(§2)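 RotoRod neurotoxicity screen in mice dosed ip at 30, 100 and 300 mg/kg, in vehicle of 30% PEG 400 and 10% water (0.01 mL/g). Three animals per dose, tested 0.5 and 4 h after administration. Affected animals were scored per group.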
For orientation: The rotarod test checks motor coordination on a turning rod.

The subject of data set [4] is Mus musculus. Kind of data set: Anticonvulsant activity in Albino mouse at 100 mg/kg, ip after 4 hrs by MES assay. It counts as functional, organism-based. The arrangement: dose 100 mg/kg. Put shortly:
as §1

For data set [5], the system named is Mus musculus. The data set is described as follows: Neurotoxicity in Albino mouse at 100 mg/kg, ip after 4 hrs by RotoRod test. The format is toxicity, organism-based. More on the design: dose 100 mg/kg, route intraperitoneal. The note with it: in vivo. Put shortly:
as §2

Data set [6] concerns Mus musculus. The data set is described as follows: Anticonvulsant activity in Albino mouse at 30 mg/kg, ip after 4 hrs by PTZ assay. It counts as functional, organism-based. More on the design: dose 30 mg/kg. In short, it runs like this: as §1
Data set [7] deals with Mus musculus. The data set is described as follows: Neurotoxicity in Albino mouse at 300 mg/kg, ip after 4 hrs by RotoRod test. The format is toxicity, organism-based. More on the design: dose 300 mg/kg, route intraperitoneal. Particulars: in vivo. Put shortly: as §2
The subject of data set [8] is Mus musculus. The data set is described as follows: Anticonvulsant activity in Albino mouse at 30 mg/kg, ip after 4 hrs by MES assay. The format is functional, organism-based. The arrangement: dose 30 mg/kg. Put shortly:
as §1

Data set [9] concerns Mus musculus. The data set is described as follows: Anticonvulsant activity in Albino mouse at 300 mg/kg, ip after 0.5 hrs by MES assay. It counts as functional, organism-based. The arrangement: dose 300 mg/kg. Put shortly: as §1
The test system of data set [10] is Mus musculus. The data set is described as follows: Anticonvulsant activity in Albino mouse at 30 mg/kg, ip after 0.5 hrs by MES assay. The format is functional, organism-based. The arrangement: dose 30 mg/kg. In short, it runs like this:
as §1

Data set [11] relates to Mus musculus. Kind of data set: Anticonvulsant activity in Albino mouse at 100 mg/kg, ip after 0.5 hrs by PTZ assay. More on the design: dose 100 mg/kg. The format is functional, organism-based. Put shortly:
as §1

In data set [12] the test system is Mus musculus. The data set is described as follows: Anticonvulsant activity in Albino mouse at 300 mg/kg, ip after 0.5 hrs by PTZ assay. It counts as functional, organism-based. More on the design: dose 300 mg/kg. In short, it runs like this: as §1
The test system of data set [13] is Mus musculus. Kind of data set: Anticonvulsant activity in Albino mouse at 100 mg/kg, ip after 4 hrs by PTZ assay. The format is functional, organism-based. More on the design: dose 100 mg/kg. In short, it runs like this: as §1
Data set [14] relates to Mus musculus. Kind of data set: Neurotoxicity in Albino mouse at 30 mg/kg, ip after 0.5 hrs by RotoRod test. More on the design: dose 30 mg/kg, route intraperitoneal. The note with it: in vivo. The format is toxicity, organism-based. Put shortly: as §2
Data set [15] concerns Mus musculus. The data set is described as follows: Anticonvulsant activity in Albino mouse at 300 mg/kg, ip after 4 hrs by MES assay. The format is functional, organism-based. The arrangement: dose 300 mg/kg. Put shortly: as §1
For data set [16], the system named is Mus musculus. Kind of data set: Neurotoxicity in Albino mouse at 100 mg/kg, ip after 0.5 hrs by RotoRod test. It counts as toxicity, organism-based. More on the design: dose 100 mg/kg, route intraperitoneal. The note with it: in vivo. In short, it runs like this:
as §2

Data set [17] deals with Mus musculus. Kind of data set: Anticonvulsant activity in Albino mouse at 30 mg/kg, ip after 0.5 hrs by PTZ assay. It counts as functional, organism-based. The arrangement: dose 30 mg/kg. Put shortly:
as §1

The test system of data set [18] is Mus musculus. The data set is described as follows: Neurotoxicity in Albino mouse at 300 mg/kg, ip after 0.5 hrs by RotoRod test. The format is toxicity, organism-based. The arrangement: dose 300 mg/kg, route intraperitoneal. The note with it: in vivo. Put shortly:
as §2

Active and inactive are the calls of the source. The rule behind the calls is not given here.

Turning to `O=S(=O)(NC1CC1)NC1CC1`, the result in the data set on Mus musculus [1], in the data set on Mus musculus [2], with Mus musculus [4], with Mus musculus [6], in the data set with Mus musculus [8] and in the data set with Mus musculus [9] was inactive. Besides, the outcome in the data set with Mus musculus [10], in the data set with Mus musculus [11], with Mus musculus [12], in the data set with Mus musculus [13], in the data set on Mus musculus [15] and in the data set with Mus musculus [17] was inactive. Further, the Activity entry in the data set with Mus musculus [3], in the data set on Mus musculus [5], in the data set on Mus musculus [7], in the data set with Mus musculus [14], with Mus musculus [16] and in the data set with Mus musculus [18] was “Non-toxic” in each case.
`O=S(=O)(N1CCOCC1)N1CCOCC1`: the outcome with Mus musculus [1], in the data set with Mus musculus [4], in the data set on Mus musculus [6], with Mus musculus [8], in the data set with Mus musculus [10] and with Mus musculus [11] was inactive. The outcome in the data set on Mus musculus [13] and in the data set on Mus musculus [17] was inactive. Further, the Activity entry in the data set on Mus musculus [3], with Mus musculus [5], with Mus musculus [14] and with Mus musculus [16] was “Non-toxic” in each case.
Turning to `CCCCNS(N)(=O)=O`, the outcome in the data set on Mus musculus [1], with Mus musculus [6], in the data set with Mus musculus [10], in the data set with Mus musculus [11], in the data set with Mus musculus [13] and in the data set on Mus musculus [17] was inactive. Further, the Activity result with Mus musculus [3] is “Non-toxic”; in the data set with Mus musculus [5] it was “Non-toxic”; in the data set on Mus musculus [14], “Non-toxic”; in the data set with Mus musculus [18] it was “Toxic”.
As to `CCCCN(CCCC)S(N)(=O)=O`, the Activity entry was “Non-toxic” in the data set on Mus musculus [3]; “Non-toxic” in the data set with Mus musculus [5]; “Toxic” in the data set with Mus musculus [7]; “Non-toxic” in the data set on Mus musculus [14]; “Non-toxic” with Mus musculus [16]; “Toxic” in the data set on Mus musculus [18]. The outcome in the data set on Mus musculus [4], in the data set on Mus musculus [6], in the data set on Mus musculus [8], in the data set with Mus musculus [10], in the data set with Mus musculus [13] and with Mus musculus [17] was inactive.
As for `CCCCNS(=O)(=O)NC(=O)OC(C)(C)C`, the result in the data set on Mus musculus [1] and with Mus musculus [9] was Active. The outcome in the data set on Mus musculus [2], in the data set with Mus musculus [6], in the data set on Mus musculus [8], in the data set with Mus musculus [11], with Mus musculus [12] and in the data set on Mus musculus [13] was inactive. The outcome with Mus musculus [17] was inactive. Also, the Activity result with Mus musculus [3], with Mus musculus [5], in the data set with Mus musculus [7], in the data set with Mus musculus [14], in the data set with Mus musculus [16] and in the data set on Mus musculus [18] was “Non-toxic” throughout.
`CCCCN(CCCC)S(=O)(=O)N(CCCC)CCCC`: the outcome with Mus musculus [1], with Mus musculus [2], with Mus musculus [4], in the data set with Mus musculus [8], in the data set with Mus musculus [9] and in the data set on Mus musculus [10] was inactive. Moreover, the result in the data set with Mus musculus [11], with Mus musculus [12], in the data set on Mus musculus [13], in the data set with Mus musculus [15] and with Mus musculus [17] was inactive. Moreover, the Activity entry with Mus musculus [3], in the data set on Mus musculus [5], in the data set on Mus musculus [7], with Mus musculus [14], in the data set with Mus musculus [16] and in the data set with Mus musculus [18] was “Non-toxic” each time.
With `CCCN(CCC)S(N)(=O)=O`, the Activity entry in the data set on Mus musculus [3], in the data set with Mus musculus [5], in the data set on Mus musculus [14] and in the data set with Mus musculus [16] was “Toxic” each time. In addition, the result with Mus musculus [6], in the data set with Mus musculus [8], with Mus musculus [10] and with Mus musculus [17] was inactive.
Take `CCCCN(CCCC)S(=O)(=O)NC(=O)OC(C)(C)C`: the outcome in the data set with Mus musculus [2], with Mus musculus [4], in the data set with Mus musculus [6], in the data set on Mus musculus [10], with Mus musculus [11] and in the data set with Mus musculus [12] was inactive. The result in the data set on Mus musculus [13] and in the data set with Mus musculus [17] was inactive. In addition, the Activity result in the data set on Mus musculus [3], with Mus musculus [5], in the data set on Mus musculus [7], in the data set on Mus musculus [14], in the data set with Mus musculus [16] and with Mus musculus [18] was “Non-toxic” in each case.
With `CCCN(CCC)S(=O)(=O)N(CCC)CCC`, the result in the data set with Mus musculus [1], with Mus musculus [2], in the data set on Mus musculus [4], with Mus musculus [6], with Mus musculus [8] and in the data set with Mus musculus [9] was inactive. Moreover, the result with Mus musculus [10], in the data set with Mus musculus [11], in the data set on Mus musculus [12], in the data set on Mus musculus [13], in the data set with Mus musculus [15] and in the data set on Mus musculus [17] was inactive. The Activity result with Mus musculus [3], in the data set on Mus musculus [5], in the data set on Mus musculus [7], in the data set on Mus musculus [14], in the data set on Mus musculus [16] and in the data set on Mus musculus [18] was “Non-toxic” each time.
For the compound `CCCN(CCC)S(=O)(=O)NC(=O)OC(C)(C)C`, the outcome in the data set on Mus musculus [1], with Mus musculus [2], in the data set on Mus musculus [4], with Mus musculus [6], in the data set on Mus musculus [8] and in the data set on Mus musculus [10] was inactive. Further, the outcome with Mus musculus [11], in the data set with Mus musculus [12], in the data set with Mus musculus [13], in the data set on Mus musculus [15] and with Mus musculus [17] was inactive. Moreover, the Activity entry in the data set on Mus musculus [3], in the data set on Mus musculus [5], in the data set on Mus musculus [7], with Mus musculus [14], with Mus musculus [16] and with Mus musculus [18] was “Non-toxic” each time.
As for `CC(C)(C)OC(=O)NS(=O)(=O)NCc1ccccc1`, the result in the data set with Mus musculus [1], with Mus musculus [2], in the data set with Mus musculus [4], with Mus musculus [6], in the data set with Mus musculus [8] and in the data set with Mus musculus [9] was inactive. The result with Mus musculus [10], in the data set with Mus musculus [11], with Mus musculus [12], in the data set with Mus musculus [13], with Mus musculus [15] and in the data set on Mus musculus [17] was inactive. Besides, the Activity result in the data set on Mus musculus [3], with Mus musculus [5], in the data set with Mus musculus [7], with Mus musculus [14], with Mus musculus [16] and in the data set with Mus musculus [18] was “Non-toxic” in each case.
In the case of `CCCNS(=O)(=O)NCCC`, the outcome in the data set on Mus musculus [1], in the data set on Mus musculus [2], with Mus musculus [4], in the data set on Mus musculus [8], in the data set with Mus musculus [10] and in the data set on Mus musculus [13] was inactive. For the same compound, the outcome in the data set on Mus musculus [15] and in the data set with Mus musculus [17] was inactive. Further, the Activity entry in the data set with Mus musculus [3], in the data set on Mus musculus [5], in the data set with Mus musculus [7], in the data set with Mus musculus [14] and in the data set on Mus musculus [16] was “Non-toxic” in each case. For the same compound, the result in the data set on Mus musculus [9] and with Mus musculus [12] was Active.
